Measurements taken from ChEMBL document CHEMBL2163266, “3,3'-Disubstituted bipolar biphenyls as inhibitors of nuclear receptor coactivator binding” (Bioorg Med Chem Lett, 2012).
The source made the active and inactive calls. The rule behind the calls is not given here.

Columns and labels:
[1] = molecular target: T1, Estrogen receptor (Homo sapiens) (UniProt P03372); test: Antagonist activity at ERalpha co-activator binding domain expressed in human HepG2 cells assessed as inhibition of E2-induced […] LXXLL2 binding measured as decrease in […] activity at 20 to 50 uM after 40 hrs by luciferase reporter gene assay; assay type: cell-based
T1 sequence (whole entry): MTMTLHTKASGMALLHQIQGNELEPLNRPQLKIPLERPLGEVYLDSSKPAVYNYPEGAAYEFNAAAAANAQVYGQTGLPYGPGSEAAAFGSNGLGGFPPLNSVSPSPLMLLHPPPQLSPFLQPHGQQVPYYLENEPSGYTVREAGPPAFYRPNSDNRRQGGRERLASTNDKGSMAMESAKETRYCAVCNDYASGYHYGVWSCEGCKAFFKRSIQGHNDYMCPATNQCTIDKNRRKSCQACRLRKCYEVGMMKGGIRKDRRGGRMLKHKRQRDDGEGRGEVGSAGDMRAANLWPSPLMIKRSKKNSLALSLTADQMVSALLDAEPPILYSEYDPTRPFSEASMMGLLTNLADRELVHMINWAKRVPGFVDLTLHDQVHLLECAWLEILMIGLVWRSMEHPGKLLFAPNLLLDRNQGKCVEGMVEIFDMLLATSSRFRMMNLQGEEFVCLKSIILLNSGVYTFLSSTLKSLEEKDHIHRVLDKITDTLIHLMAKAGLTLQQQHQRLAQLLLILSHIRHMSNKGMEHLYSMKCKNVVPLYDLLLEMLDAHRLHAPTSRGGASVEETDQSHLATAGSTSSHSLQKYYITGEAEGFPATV
Method in brief: (§1)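 HepG2 cells co-transfected with VP16-ERα, pM-GRIP1-LXXLL2, the 5xGal4-Luc3 reporter and a pCMV-β-gal normalization control. Serial twofold dilutions given with or without 1 nM estradiol, 40 h, then reporter read. Scored as >50% increase or decrease in reporter activity within concentration bands (<20, 20–50, >50 µM); <20% change scored 0.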

CV-1 = test: Cytotoxicity against african green monkey CV1 cells at >50 uM; assay type: cell-based; details: chlorocebus aethiops
MCF7 [2] = test: Effect on E2-induced IDH3A expression in human MCF7 cells at 20 uM incubated for 2 hrs measured after 14 hrs by qPCR analysis; assay type: functional, cell-based
Method in brief: (§2)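 MCF-7 (ER+) cells pretreated 2 h with 20 µM compound, then exposed to vehicle or estradiol for 14 h before target gene expression was measured.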

[3] = molecular target: T1, Estrogen receptor (Homo sapiens); test: Antagonist activity at ERalpha in human MCF7 cells assessed as reduction in E2-induced PS2 expression at 20 uM incubated for 2 hrs prior to E2-induction measured after 14 hrs by qPCR analysis; assay type: functional, cell-based; design: scale not given: the % may be the effect or the level left; method in brief: as §2
[4] = molecular target: T1, Estrogen receptor (Homo sapiens); test: Agonist activity at ERalpha in human MCF7 cells assessed as increase in PR expression at 20 uM incubated for 2 hrs measured after 14 hrs by qPCR analysis relative to E2; assay type: functional, cell-based; method in brief: as §2
MCF7 [5] = test: Effect on IDH3A expression in human MCF7 cells at 20 uM incubated for 2 hrs measured after 14 hrs by qPCR analysis relative to E2; assay type: functional, cell-based; method in brief: as §2
[6] = molecular target: T1, Estrogen receptor (Homo sapiens); test: Agonist activity at ERalpha in human MCF7 cells assessed as increase in PS2 expression at 20 uM incubated for 2 hrs measured after 14 hrs by qPCR analysis relative to E2; assay type: functional, cell-based; method in brief: as §2
[7] = molecular target: T1, Estrogen receptor (Homo sapiens); test: Antagonist activity at ERalpha in human MCF7 cells assessed as reduction in E2-induced SDF1 expression at 20 uM incubated for 2 hrs prior to E2-induction measured after 14 hrs by qPCR analysis; assay type: functional, cell-based; design: scale not given: the % may be the effect or the level left; method in brief: as §2
[8] = molecular target: T1, Estrogen receptor (Homo sapiens); test: Binding affinity to ERalpha co-activator binding domain by TR-FRET assay
[9] = molecular target: T1, Estrogen receptor (Homo sapiens); test: Antagonist activity at ERalpha co-activator binding domain in human Hec1 cells assessed as inhibition of co-activator binding by reporter gene assay; assay type: cell-based
[10] = molecular target: T1, Estrogen receptor (Homo sapiens); test: Agonist activity at ERalpha in human MCF7 cells assessed as increase in SDF1 expression at 20 uM incubated for 2 hrs measured after 14 hrs by qPCR analysis relative to E2; assay type: functional, cell-based; method in brief: as §2
[11] = molecular target: T1, Estrogen receptor (Homo sapiens); test: Antagonist activity at ERalpha in human MCF7 cells assessed as reduction in E2-induced PR expression at 20 uM incubated for 2 hrs prior to E2-induction measured after 14 hrs by qPCR analysis; assay type: functional, cell-based; design: scale not given: the % may be the effect or the level left; method in brief: as §2
[12] = molecular target: T1, Estrogen receptor (Homo sapiens); test: Antagonist activity at ERalpha co-activator binding domain expressed in human HepG2 cells assessed as inhibition of E2-induced […] LXXLL2 binding measured as decrease in […] activity after 40 hrs by luciferase reporter gene assay; assay type: cell-based; design: concentration or dose not given beside the values; method in brief: as §1
[13] = molecular target: T1, Estrogen receptor (Homo sapiens); test: Agonist activity at ERalpha co-activator binding domain expressed in human HepG2 cells assessed as […] LXXLL2 binding measured as […] activity at <20 uM; assay type: cell-based; method in brief: as §1
HepG2 = test: Cytotoxicity against human HepG2 cells expressing ERalpha co-activator binding domain at >50 uM; assay type: cell-based
[14] = molecular target: T1, Estrogen receptor (Homo sapiens); test: Activity at ERalpha in human MCF7 cells assessed as increase in E2-induced PS2 expression at 20 uM incubated for 2 hrs prior to E2-induction measured after 14 hrs by qPCR analysis; assay type: cell-based; method in brief: as §2
[15] = molecular target: T1, Estrogen receptor (Homo sapiens); test: Activity at ERalpha in human MCF7 cells assessed as increase in E2-induced PR expression at 20 uM incubated for 2 hrs prior to E2-induction measured after 14 hrs by qPCR analysis; assay type: cell-based; method in brief: as §2

SMILES | Activity [4] | Activity [6] | Activity [7] [%] | Activity [8] | inhibition [9] | Activity [10] | Activity [12] [%] | Activity (CV-1) | Activity (MCF7 [2]) | Activity (MCF7 [5]) | other results
CCOC(=O)COc1ccc(-c2ccc(O)c(C(C)C)c2)cc1C(C)C |  |  |  |  |  |  |  | Toxic |  |  | inhibition [1]: > 50%
CCOC(=O)COc1ccc(-c2ccc(OCCN(C)C)c(Cc3ccccc3)c2)cc1Cc1ccccc1 |  |  |  |  |  |  |  | Toxic |  |  | 
CCOC(=O)COc1ccc(-c2ccc(O)c(C(C)CC)c2)cc1C(C)CC (stereo unspecified) |  |  |  |  |  |  |  | Toxic |  |  | inhibition [1]: > 50%
CCOC(=O)COc1ccc(-c2ccc(OCCN(C)C)cc2)cc1 |  |  |  |  |  |  | < 20 |  |  |  | Activity [13]: > 50%
CCOC(=O)COc1ccc(-c2ccc(OCCN(C)C)c(C(C)CC)c2)cc1C(C)CC (stereo unspecified) |  |  |  |  |  |  |  | Toxic |  |  | Activity (HepG2): Toxic; Activity [13]: > 50%
CN(C)CCOc1ccc(-c2ccc(OCC(=O)O)c(C(C)(C)C)c2)cc1C(C)(C)C | > 20% | > 20% | > 20 | Active | Active | > 20% |  |  | inactive | inactive | Activity [14]: > 20%; Activity [15]: > 20%
CCOC(=O)COc1ccc(-c2ccc(O)c(Cc3ccccc3)c2)cc1Cc1ccccc1 |  |  |  |  |  |  | < 20 |  |  |  | 
CCOC(=O)COc1ccc(-c2ccc(O)cc2)cc1 |  |  |  |  |  |  | < 20 |  |  |  | Activity [13]: > 50%
CN(C)CCOc1ccc(-c2ccc(OCC(=O)O)c(Cc3ccccc3)c2)cc1Cc1ccccc1 | inactive | inactive | > 20 | Active | Active | inactive |  |  | inactive | inactive | Activity [3]: inactive; inhibition [1]: > 50%; Activity [11]: > 20%
CN(C)CCOc1ccc(-c2ccc(OCC(=O)O)cc2)cc1 | > 20% | > 20% | > 20 | Active | Active | > 20% | < 20 |  | inactive | inactive | Activity [3]: inactive; Activity [11]: > 20%
CCOC(=O)COc1ccc(-c2ccc(O)c(C(C)(C)C)c2)cc1C(C)(C)C |  |  |  |  |  |  | < 20 |  |  |  | Activity [13]: > 50%

Continued, in another order:

Activity [4] | Activity [6] | Activity [7] [%] | Activity [8] | inhibition [9] | Activity [10] | Activity [12] [%] | SMILES | Activity (CV-1) | Activity (MCF7 [2]) | Activity (MCF7 [5]) | other results
inactive | inactive | > 20 | Active | Active | inactive |  | CCC(C)c1cc(-c2ccc(OCC(=O)O)c(C(C)CC)c2)ccc1OCCN(C)C (stereo unspecified) |  | inactive | inactive | Activity [3]: > 20%; Activity [11]: > 20%
 |  |  |  |  |  | < 20 | CCOC(=O)COc1ccc(-c2ccc(OCCN(C)C)c(C(C)C)c2)cc1C(C)C |  |  |  | 
inactive | inactive | > 20 | Active | Active | inactive | < 20 | CC(C)c1cc(-c2ccc(OCC(=O)O)c(C(C)C)c2)ccc1OCCN(C)C |  | inactive | inactive | Activity [3]: inactive; Activity [11]: > 20%
 |  |  |  |  |  | < 20 | CCOC(=O)COc1ccc(-c2ccc(OCCN(C)C)c(C(C)(C)C)c2)cc1C(C)(C)C | Toxic |  |  | 
